PubChem BioAssay AID493080 (Broad Institute, 2011)
Several values for one entry are separate records, joined by “and”; a condition that tells them apart may be missing. Equal entries are not always repeated. Activity calls are given as the source filed them.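 How the source made its calls: active means growth inhibition with fitted AC50 no more than ten times the top valid dose; inconclusive means flat fit at 30 to 70% inhibition, or bad fit; inactive means the rest, including rises in signal.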

How the values were obtained:
[1] = growth inhibition of fluconazole-resistant C. albicans, confirmation, dry powder retest, set 3 (AID 493080); details: C. albicans CaCi-2 + fluconazole, Alamar Blue growth, 48 h
Method in brief: (§1)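 Test system: fluconazole-resistant Candida albicans clinical isolate CaCi-2; Quantity: inoculum A600 0.00015; Buffer or medium: RPMI medium, MOPS-buffered; Probe or stimulus: fluconazole 8 µg/mL; Dosing: pin-transferred compounds; Times: 48 h compound exposure, 37 °C, then Alamar Blue 2 h; Detection: Alamar Blue fluorescence, excitation 544 nm, emission 590 nm; Benchmarks: geldanamycin as positive control.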

[2] = tested on: C. albicans CaCi-2 + fluconazole, Alamar Blue growth, 48 h; experiment: as above
Method in brief: as §1

| Compound | activity change, negative = inhibition ([1]; at 12 µM (top of the series)) | AC50 [2] | other results |
| --- | --- | --- | --- |
| COC(=O)Cn1c(-c2ccccc2)nc2ccccc21 | -5.95% (inactive) |  |  |
| CCN(CC)C(=O)Cn1c2ccccc2c2nc3n(c(=O)c21)CCS3 |  | 1670 nM and 1820 nM |  |
| CCOC(=O)c1nn(Cc2ccc(Cl)cc2)c2ccccc12 | 4.97% (inactive) |  |  |
| CCCNC(=O)Cn1nc(-c2ccccc2)c2ccccc21 | 26.9% (inactive) |  |  |
| CNC(=O)Cn1nc(-c2ccccc2)c2ccccc21 | 10.1% (inactive) |  |  |
| COC(=O)Cn1nc(-c2ccc(C)cc2)c2ccccc21 |  | 8980 nM |  |
| O=C(O)c1nn(Cc2ccc(Cl)cc2)c2ccccc12 | -7.95% (inactive) |  |  |
| O=C(Cn1c2ccccc2c2nc3n(c(=O)c21)CCS3)N1CCCCC1 |  | 2080 nM |  |
| COc1ccnc(N2CCN(C(=O)c3ccc(Cl)cc3)CC2)c1 |  | > 12000 nM (inactive) |  |
| O=C(c1ccc(Cl)cc1)N1CCN(c2cccc(C(F)(F)F)n2)CC1 | -1.86% (inactive) |  |  |
| O=C(Cn1c2ccccc2c2nc3n(c(=O)c21)CCCS3)c1ccc(F)cc1 | 3.71% (inactive) |  |  |
| CCN(CC)C(=O)Cn1c2ccc(F)cc2c2nc3n(c(=O)c21)CCS3 |  | 685 nM |  |
| Cc1cccc(N2CCN(C(=O)c3ccc(Cl)cc3)CC2)n1 | -17.4% (inactive) |  |  |
| CCOC(=O)c1c2ccccc2nn1Cc1ccc(Cl)cc1 | 17.8% (inactive) |  |  |
| COC(=O)Cn1nc(-c2ccccc2)c2ccccc21 |  | 2110 nM |  |
| O=c1c2[nH]c3ccc(F)cc3c2nc2n1CCS2 |  | 2960 nM |  |
| CC1CCN(C(=O)Cn2c3ccccc3c3nc4n(c(=O)c32)CCS4)CC1 |  | 2200 nM |  |
| CCCCC(=O)N1CCN(c2ccccn2)CC1 | -2.66% (inactive) |  |  |
| O=C(Cn1c2ccc(F)cc2c2nc3n(c(=O)c21)CCS3)N1CCCCC1 |  | 384 nM |  |
| O=C(c1ccc(Cl)cc1)N1CCN(c2ccc(C(F)(F)F)cn2)CC1 |  | > 12000 nM (inactive) |  |
| N#Cc1cccc(N2CCN(C(=O)c3ccc(Cl)cc3)CC2)n1 | 0.43% (inactive) |  |  |
| c1ccc(-c2n[nH]c3ccccc23)cc1 | 24.5% (inactive) |  |  |
| O=C(O)Cn1nc(-c2ccccc2)c2ccccc21 | -8.71% (inactive) |  |  |
| O=C(Cn1nc(-c2ccccc2)c2ccccc21)NCc1ccc(Cl)cc1 | -6.29% (inactive) |  |  |
| O=C(Cn1nc(-c2ccccc2)c2cc(Cl)ccc21)N1CCOCC1 | -1.59% (inactive) |  |  |

| Compound | activity change, negative = inhibition ([1]; at 12 µM (top of the series)) | AC50 [2] | other results |
| --- | --- | --- | --- |
| O=C(c1ccc(Cl)cc1)N1CCN(c2nc3ccccc3s2)CC1 |  | 4120 nM |  |
| CCCNC(=O)Cn1nc(-c2ccccc2)c2cc(Cl)ccc21 | 27.1% (inactive) |  |  |
| CC1CCN(C(=O)Cn2c3ccc(F)cc3c3nc4n(c(=O)c32)CCCS4)CC1 |  | 2090 nM |  |
| O=C(c1ccccc1Cl)N1CCN(c2ccccn2)CC1 | 8.16% (inactive) |  |  |
| O=C(c1cccc(Cl)c1)N1CCN(c2ccccn2)CC1 | 8.07% (inactive) |  |  |
| CC1CCN(C(=O)Cn2c3ccccc3c3nc4n(c(=O)c32)CCCS4)CC1 |  | 11000 nM |  |
| O=C(c1ccc(F)cc1)N1CCN(c2ccccn2)CC1 |  | > 12000 nM (inactive) |  |
| O=C(Cn1nc(-c2ccccc2)c2ccccc21)N1CCc2ccccc2C1 | 3.01% (inactive) |  |  |
| N#Cc1cccnc1N1CCN(C(=O)c2ccc(Cl)cc2)CC1 | -11.5% (inactive) |  |  |
| O=C(Cn1c2ccccc2c2nc3n(c(=O)c21)CCS3)N1CCOCC1 |  | 2660 nM |  |
| O=C(Cn1c2ccccc2c2nc3n(c(=O)c21)CCS3)N1CCCC1 |  | 837 nM and 2700 nM |  |
| COc1ccc2c(c1)c1nc3n(c(=O)c1n2CC(=O)N1CCC(Cc2ccccc2)CC1)CCS3 | -1.27% (inactive) |  |  |
| COC(=O)Cn1nc(C)c2ccccc21 | -1.03% (inactive) |  |  |
| COC(=O)Cn1nc(-c2ccccc2)c2cc(Cl)ccc21 |  | 8100 nM |  |
| COCCC(=O)N1CCN(c2ccccn2)CC1 | -0.956% (inactive) |  |  |
| CC(C)C(=O)N1CCN(c2ccccn2)CC1 | 6.09% (inactive) |  |  |
| O=C(C1CCCCC1)N1CCN(c2ccccn2)CC1 | -20.7% (inactive) |  |  |
| O=C(Cn1nc(C(=O)N2CCCCC2)c2ccccc21)N1CCOCC1 | -6.13% (inactive) |  |  |
| N#Cc1ccc(C(=O)N2CCN(c3ccccn3)CC2)cc1 | -16.1% (inactive) |  |  |
| O=C(Cn1c2ccc(F)cc2c2nc3n(c(=O)c21)CCS3)N1CCCCCC1 |  | 1360 nM |  |
| O=C(c1ccc(Cl)cc1)N1CCN(c2nc3ccccc3o2)CC1 |  | 12100 nM |  |
| O=C(Cn1c2ccc(F)cc2c2nc3n(c(=O)c21)CCS3)N1CCCC1 |  | 532 nM |  |
| O=c1c2[nH]c3ccccc3c2nc2n1CCS2 |  | 8160 nM |  |
| COc1ccc2c(c1)c1nc3n(c(=O)c1n2CC(=O)N1CCC(C)CC1)CCS3 |  |  | activity change, negative = inhibition ([1]; at 1.2 µM (top of the series)): 15.5% (inactive) |
| O=C(Cn1c2ccccc2c2nc3n(c(=O)c21)CCS3)NCCc1ccc(Cl)cc1 | -0.805% (inactive) |  |  |
